Assay outcomes (PubChem BioAssay)
Rpn11 block – inhibitors of human proteasome Rpn11; 360,000 tested, 0.59% active; AID 588493; human 26S proteasome, Ub4-pepOG fluorescence polarization; 20S core pre-blocked with epoxomicin; inhibition, % at 20 µM;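 active means inhibition at 20 µM, scaled to each plate's controls, above about 33%, limit read from the data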
CSN deneddyl inh – CSN deneddylation inhibition. Purified CSN, SCF-Nedd8-OG deneddylation, fluorescence polarization. inhibition, % at 12.5 µM. 360,000 tested, 0.38% active. AID 651999;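 active means pattern-corrected inhibition above about 35%, with an unprinted fluorescence ratio check between 0.5 and 1.5, limit read from the data, passing the limit was not always enough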;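 further: 0% = enzyme with substrate and 100% = substrate without enzyme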
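Assay system: purified human Csn5 enzyme expressed in HEK293T cells; Input: 0.24 nM Csn5 enzyme, final concentration; Reagent: 10 nM SCFSkp2-Nedd8OG; Compound dosing: 12.5 µM single point; Times: reaction 90 min, room temperature; Technique: fluorescence polarization readout.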
Neddylation inh – blocks human cullin neddylation; 360,000 tested, 0.58% active; TR-FRET cullin neddylation, biochemical; inhibition, % at 25 µM; in the data active means inhibition above about 36%
TPT1 inhibitor – C. albicans TPT1 enzyme inhibition | inhibition, % at 5 µM | AID 1962 | 300,000 tested, 0.81% active | recombinant caTPT1, FP RNA substrate dephosphorylation;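 active means inhibition above the mean of all tested compounds plus 3 SD, set per screening campaign, cut at about 24% in these data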;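 further: plate controls were DMSO alone for no effect and ferristatin control at 100 nM for full effect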
HNF4A DNA FP – change in binding of human HNF4 alpha to DNA; P41235; HNF4a-FITC DNA binding, fluorescence polarization, 1 h; activity change, % at 10 µM; 360,000 tested, 0.3% active; AID 1224865; in the data active means activity change above about 30%, passing the limit was not always enough
Rin1-Abl PPI inh – human Rin1-Abl interaction inhibition; 360,000 tested, 0.4% active; TR-FRET Rin1/Abl binding, biochemical; inhibition, % at 7.35 µM; AID 588664; in the data active means inhibition above about 5%, passing the limit was not always enough
Target sequence (P00519 whole entry, looked up): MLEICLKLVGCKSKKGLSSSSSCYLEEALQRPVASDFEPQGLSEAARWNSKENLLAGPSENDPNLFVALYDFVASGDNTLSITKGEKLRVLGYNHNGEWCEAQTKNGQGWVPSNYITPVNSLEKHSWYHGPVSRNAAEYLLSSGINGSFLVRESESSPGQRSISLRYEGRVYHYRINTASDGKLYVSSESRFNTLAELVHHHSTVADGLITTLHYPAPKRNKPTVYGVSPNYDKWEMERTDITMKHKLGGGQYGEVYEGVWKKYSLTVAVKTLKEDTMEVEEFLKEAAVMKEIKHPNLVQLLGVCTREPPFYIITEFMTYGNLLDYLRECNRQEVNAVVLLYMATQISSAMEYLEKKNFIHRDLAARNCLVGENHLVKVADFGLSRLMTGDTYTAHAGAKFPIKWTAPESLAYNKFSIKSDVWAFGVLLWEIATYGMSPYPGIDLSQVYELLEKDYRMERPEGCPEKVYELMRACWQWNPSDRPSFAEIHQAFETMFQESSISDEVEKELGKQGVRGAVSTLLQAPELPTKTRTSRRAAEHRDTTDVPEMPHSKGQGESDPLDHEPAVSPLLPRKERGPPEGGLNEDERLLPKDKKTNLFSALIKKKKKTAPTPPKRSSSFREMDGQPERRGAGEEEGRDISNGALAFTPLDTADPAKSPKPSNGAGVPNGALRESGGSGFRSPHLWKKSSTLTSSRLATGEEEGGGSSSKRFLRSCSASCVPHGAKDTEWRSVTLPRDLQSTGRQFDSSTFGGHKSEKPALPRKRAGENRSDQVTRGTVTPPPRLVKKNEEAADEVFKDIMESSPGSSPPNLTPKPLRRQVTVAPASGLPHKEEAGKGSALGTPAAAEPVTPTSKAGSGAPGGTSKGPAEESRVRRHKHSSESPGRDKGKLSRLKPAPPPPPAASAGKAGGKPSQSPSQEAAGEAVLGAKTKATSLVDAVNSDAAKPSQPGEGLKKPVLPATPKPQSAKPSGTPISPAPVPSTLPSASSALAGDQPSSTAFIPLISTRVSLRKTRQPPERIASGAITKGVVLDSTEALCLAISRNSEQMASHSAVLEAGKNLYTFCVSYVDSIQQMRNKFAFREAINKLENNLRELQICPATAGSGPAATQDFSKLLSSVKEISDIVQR
Target sequence (Q13671 whole entry, looked up): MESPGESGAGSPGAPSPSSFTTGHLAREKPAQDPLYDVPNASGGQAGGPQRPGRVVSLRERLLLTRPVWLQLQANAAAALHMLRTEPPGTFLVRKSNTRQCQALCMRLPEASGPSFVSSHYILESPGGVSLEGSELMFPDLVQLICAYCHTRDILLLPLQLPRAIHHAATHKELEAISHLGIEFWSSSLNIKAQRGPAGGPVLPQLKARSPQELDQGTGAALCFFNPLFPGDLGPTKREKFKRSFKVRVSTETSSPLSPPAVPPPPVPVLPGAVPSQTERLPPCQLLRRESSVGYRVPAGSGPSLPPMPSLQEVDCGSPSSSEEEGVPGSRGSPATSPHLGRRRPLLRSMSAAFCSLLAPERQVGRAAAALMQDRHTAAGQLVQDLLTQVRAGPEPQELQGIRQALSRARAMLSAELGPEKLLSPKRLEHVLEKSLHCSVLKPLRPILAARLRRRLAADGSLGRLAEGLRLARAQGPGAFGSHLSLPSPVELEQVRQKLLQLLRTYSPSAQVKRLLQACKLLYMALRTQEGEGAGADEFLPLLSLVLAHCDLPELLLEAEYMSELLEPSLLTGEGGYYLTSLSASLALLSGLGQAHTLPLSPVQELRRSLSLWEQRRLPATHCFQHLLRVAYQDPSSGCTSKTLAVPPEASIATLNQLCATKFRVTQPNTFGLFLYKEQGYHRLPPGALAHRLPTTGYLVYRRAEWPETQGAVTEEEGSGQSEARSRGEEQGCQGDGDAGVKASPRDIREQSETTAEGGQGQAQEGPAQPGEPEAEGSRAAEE
Neddyl conf – confirmation of human cullin neddylation inhibitors | shares compounds with Neddylation inh | TR-FRET cullin neddylation biochemical assay | calls only at 25 µM | 1,800 tested, 13% active; in the data active means inhibition above about 40%;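 further: neddylation substrate is the cullin 1 ring ligase complex with SKP2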
CSN deneddyl val – validation of inhibitors of human CSN-mediated cullin deneddylation | shares compounds with CSN deneddyl inh | Csn5 deneddylation of SCF-Nedd8OG, fluorescence polarization, 90 min | inhibition, % at 16.6 µM | 540 tested, 62% active; in the data active means inhibition above about 50%;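 further: 0% = DMSO with enzyme and 100% = no enzyme wells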
MMP2 cntr CSN – blocks human MMP-2 in a CSN deneddylation counter-screen. shares compounds with CSN deneddyl inh. recombinant MMP-2, FRET substrate fluorescence, 60 min. inhibition, % at 16.6 µM. 540 tested, 33% active. AID 720655;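 active means corrected plate-normalized z-score of 5 or more, or -5 or less, or inhibition of 15% or more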;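 further: plate controls were DMSO wells with enzyme for no effect and buffer wells lacking MMP-2 for full effect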
Thrombin cntr – thrombin (bovine) inhibition, counter-screen for CSN hits; shares compounds with CSN deneddyl inh; bovine thrombin cleavage of Ub4-pepOG, fluorescence polarization; inhibition, % at 16.6 µM; 540 tested, 49% active; AID 720656;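 active means inhibition at or above a set limit, with a fluorescence interference ratio between 0.5 and a set maximum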
Starred values were filed as active, the others as inactive; i = inactive; . = no result given; + = active, no number; ! = a repeat was not active. An excerpt weighted towards active compounds, which were near 2.4% of everything screened.

SMILES	Rpn11 block	CSN deneddyl inh	Neddylation inh	TPT1 inhibitor	HNF4A DNA FP	Rin1-Abl PPI inh	Neddyl conf	others
COc1cc2c(C#N)c(N3CCCC3)nc(N)c2c(N)n1	2.4	35.0*!	7.5	1.9	25.6	-1.7	.	CSN deneddyl val=67.5*;MMP2 cntr CSN=-45.1*;Thrombin cntr=-40.9
COc1ccc2[nH]c(C(=O)O)c(NS(=O)(=O)c3ccc(C)c(C)c3)c2c1	-2.4	-7.2	40.3*	-2.0	1.0	-2.2	i
CCCCNC(=O)c1nc(-c2cccs2)oc1-c1ccc(Cl)cc1	.	-2.6	.	.	-5.2	.	.
Cc1c(C)c2ccc(OCC(=O)NCCN3CCOCC3)c(C)c2oc1=O	4.2	1.7	47.1*	2.5	-2.0	1.3	.
O=C(NCc1ccccn1)c1ccc(Cl)c(S(=O)(=O)N2CCOCC2)c1	-0.1	8.5	-6.7	-1.4	-0.5	3.2	.
O=C1/C(=C/c2ccco2)Oc2c1ccc(O)c2CN1CCCCC1	-83.5	42.1*	16.8	-19.5	-24.6	0.3	.	MMP2 cntr CSN=-23.4;Thrombin cntr=-60.0
C/C(=N\NC(=O)c1cccc(S(=O)(=O)Nc2cccc(Cl)c2)c1)c1cccs1	-4.6	-5.7	43.8*	-4.3	-0.7	-1.8	i
N#Cc1nc(-c2ccco2)oc1NCc1ccco1	0.5	-0.5	.	-2.3	-4.1	-1.7	.
CCCc1cc(-n2cnc3ccccc32)n2c(nc3ccccc32)c1C#N	1.7	2.0	42.1*	9.9	9.0	-2.2	i
CCOC(=O)[C@]12CCC=C1N(Cc1ccco1)C(=O)[C@H](CC(=O)NCc1cccs1)C2	.	4.4	-1.2	.	1.6	.	.
COc1ccc(S(=O)(=O)NC(C)C(=O)NCc2cccnc2)cc1Cl (stereo not drawn)	-1.4	-4.6	-0.1	-2.3	-1.0	-1.2	.
COC(=O)C(C#N)c1nc2ccccc2nc1N1CCCC1 (stereo not drawn)	2.6	5.2	18.8	6.7	1.8	-3.5	.
CCN(CC)S(=O)(=O)c1cccc(-c2nn(-c3ccccc3)cc2/C=C(\C#N)C(=O)NCc2ccco2)c1	-0.4	-2.6	39.4*	-3.4	2.7	-1.0	i
CN(C)c1oc(-c2ccccc2Cl)nc1C#N	2.4	-1.6	40.7*	1.2	2.3	-6.4	i
CCOC(=O)c1sc2nc3c(SCC(=O)O)cc(C(=O)c4cc(F)ccc4O)cn3c(=O)c2c1C	58.0*	75.8*	10.4	10.1	-5.0	-0.4	.	CSN deneddyl val=22.3;MMP2 cntr CSN=33.9*;Thrombin cntr=2.9
CCOc1ccc(NC(=S)Nc2ccc3nsnc3c2)cc1	4.3	43.9*	-32.7	4.1	6.1	3.3	.	CSN deneddyl val=95.4*;MMP2 cntr CSN=34.6*;Thrombin cntr=-24.1
O=C(COC(=O)C12CC3CC(CC(O)(C3)C1)C2)NC(=O)NCc1ccco1	-2.8	-6.1	-3.7	-4.6	-0.9	-3.0	.
COc1ccc(NC(=S)Nc2ccc3nsnc3c2)cc1	-20.1	49.2*	-33.3	-9.7	-4.0	0.4	.	CSN deneddyl val=94.0*;MMP2 cntr CSN=29.8*;Thrombin cntr=-28.4
C=CCN1C(=O)C(CC(=O)O)S/C1=N/N=C/c1ccc(N(CC)CC)cc1 (stereo not drawn)	2.2	2.9	42.6*	.	-6.4	-0.4	+
CCOc1ccc(NC(=O)Nc2ccc3nsnc3c2)cc1	-5.0	-3.0	-16.7	-2.4	-2.2	-4.8	.
CCCC(C(=O)NC1CCCC1)N(CC1CCCO1)C(=O)c1snc(C(N)=O)c1N (stereo not drawn)	1.0	4.2	41.0*	-2.8	3.9	0.7	i
CCCCN1C(=S)NC[C@@H]1Cc1cccc2ccccc12	-2.3	17.7	1.2	0.0	-3.0	1.0	.
COc1ccc(OC)c(Nc2cc3ccccc3c(=O)[nH]2)c1	-15.4	26.1	23.7	8.6	6.8	2.0	.
C[C@H](O)C(=O)C1=Nc2c(nc(N)[nH]c2=O)NC1	-7.5	-3.8	54.6*	-8.0	-8.6	-3.5	i
COc1ccccc1NC(=O)c1cc2c(cc1Cl)N1CCCCCC1=NS2(=O)=O	4.0	-6.2	14.1	.	0.8	-0.6	.
SMILES	Rpn11 block	CSN deneddyl inh	Neddylation inh	TPT1 inhibitor	HNF4A DNA FP	Rin1-Abl PPI inh	Neddyl conf	others
Cc1cnc(C=O)c2cccc([N+](=O)[O-])c12	9.6	-0.5	2.2	.	-1.2	3.0	.
Cc1cc(F)ccc1S(=O)(=O)N1CCCOC1CNC(=O)C(=O)NCc1ccccn1 (stereo not drawn)	3.0	-1.0	-11.7	-3.2	-1.9	-1.9	.
CCCOC(=O)CCCCCCCCC(O)CN1CCCCC1 (stereo not drawn)	-8.0	3.0	0.8	2.5	1.8	2.7	.
Cc1c(Cl)cnc(NC(=O)COC(=O)[C@H](C)NC(=O)c2ccccc2)c1Cl	-3.2	0.8	-7.6	.	-2.0	3.9	.
O=C(O)c1cc(-c2ccco2)nc2ccc(Br)cc12	63.3*!	41.8*!	-113.6	-11.7	-38.9	0.1	.	CSN deneddyl val=80.8*;MMP2 cntr CSN=7.3;Thrombin cntr=-5.6
Cc1nn(CCO)c2nc(-c3cccs3)cc(C(F)(F)F)c12	-0.9	0.2	.	-0.9	1.4	-0.5	.
COc1cc(/C=N\NC(=O)c2ccc(-c3ccccc3)cc2)cc(Br)c1O	-2.1	1.7	44.7*	-2.3	1.9	-6.7	i
COc1ccc(-c2cc(C(F)(F)F)n3nc(C(=O)N4CCCCC4)cc3n2)cc1OC	3.1	-0.9	38.1*	2.8	-0.4	-3.3	i
CC(C)OC(=O)C(C#N)c1nc2ccccc2nc1N1CCCC1 (stereo not drawn)	5.0	-2.4	41.0*	-0.8	1.6	2.5	i
COc1ccc(S(=O)(=O)N2CCC(C(N)=O)CC2)cc1C(=O)N1CCCCCC1	4.1	-5.3	-1.2	0.7	-1.1	-0.9	.
COc1ccc(S(=O)(=O)Nc2nc3ccccc3nc2Nc2cccc(C(=O)O)c2)cc1	-3.4	-7.1	41.8*	-4.8	-0.1	-1.7	i
CC1Oc2ccccc2C=C1/C=N/NC(=O)c1ccccc1O (stereo not drawn)	18.4	-4.0	51.0*	-2.9	18.2	-1.8	i
CC1(C(=O)N/N=C/c2ccccc2)CC1(Cl)Cl (stereo not drawn)	-0.9	-1.9	2.7	-1.9	-6.3	0.0	.
CCOc1cc(/C=C2/SC(=S)NC2=O)ccc1OC(=O)c1ccco1	21.7	58.4*	-32.9	5.3	23.9	2.1	.	CSN deneddyl val=76.8*;MMP2 cntr CSN=15.3*;Thrombin cntr=3.1
